Compound activity: PubChem BioAssay, several laboratories
Mdm2-MdmX inh – disrupts the human Mdm2-MdmX interaction | O15151+Q00987 | SaOS-2 split-luciferase Mdm2/MdmX complementation, luminescence | inhibition, % at 8 µM | actives 3% (n = 330,000) | AID 485346;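 active = inhibition of at least 50% at 8 µM in the primary screen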
Target sequence (O15151 whole entry, looked up): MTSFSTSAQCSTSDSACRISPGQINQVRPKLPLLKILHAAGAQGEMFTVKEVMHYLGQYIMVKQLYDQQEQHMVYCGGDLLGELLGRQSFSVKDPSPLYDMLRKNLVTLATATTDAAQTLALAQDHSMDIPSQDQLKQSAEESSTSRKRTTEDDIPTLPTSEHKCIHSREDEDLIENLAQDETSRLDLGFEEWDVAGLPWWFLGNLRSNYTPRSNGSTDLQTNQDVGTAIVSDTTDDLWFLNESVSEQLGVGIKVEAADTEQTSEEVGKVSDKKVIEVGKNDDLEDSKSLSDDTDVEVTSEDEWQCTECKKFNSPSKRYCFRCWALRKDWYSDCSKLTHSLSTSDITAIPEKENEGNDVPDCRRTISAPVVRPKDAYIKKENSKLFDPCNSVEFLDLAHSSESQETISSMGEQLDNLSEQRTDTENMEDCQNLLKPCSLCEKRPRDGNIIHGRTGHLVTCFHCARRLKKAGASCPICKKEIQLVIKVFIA
Target sequence (Q00987 whole entry, looked up): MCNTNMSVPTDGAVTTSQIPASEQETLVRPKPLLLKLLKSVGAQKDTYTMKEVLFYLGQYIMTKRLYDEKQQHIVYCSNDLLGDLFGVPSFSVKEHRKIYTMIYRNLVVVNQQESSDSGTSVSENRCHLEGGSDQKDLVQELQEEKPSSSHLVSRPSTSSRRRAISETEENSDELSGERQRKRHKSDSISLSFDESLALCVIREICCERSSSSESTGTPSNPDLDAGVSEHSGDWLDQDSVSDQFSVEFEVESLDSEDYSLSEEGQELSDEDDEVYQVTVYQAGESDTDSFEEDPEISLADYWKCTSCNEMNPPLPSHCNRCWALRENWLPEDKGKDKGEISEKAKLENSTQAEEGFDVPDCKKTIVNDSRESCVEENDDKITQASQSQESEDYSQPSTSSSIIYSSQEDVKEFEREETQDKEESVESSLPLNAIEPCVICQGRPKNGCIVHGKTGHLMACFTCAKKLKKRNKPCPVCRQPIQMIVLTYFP
Calb FLC – affects C. albicans growth with fluconazole. actives 0.57% (n = 300,000). growth inhibition, % (no concentration beside the values). C. albicans CaCi-2 (fluconazole-resistant clinical isolate) + fluconazole, Alamar Blue growth, 48 h. AID 1979;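 active = growth inhibition above about 58% in most replicates, limit read from the data, passing the limit was not always enough; inconclusive = exactly half the replicates above a set limit; inactive = most replicates below a set limit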;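 also: all wells also contain fluconazole at 8 µg/ml as a sub-toxic cotreatment; 0% = median of DMSO wells and 100% = median of geldanamycin control wells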
Beta cell apopt – blocks beta cell apoptosis | AID 435005 | protection from apoptosis, % (no concentration beside the values) | actives 0.8% (n = 300,000) | INS-1E cytokine-induced death, ATP luminescence, 48 h; percent of positive-control rescue, neutral wells zero;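 active = Every replicate reaches about 75%, or at least half do and their mean reaches it too, limit read from the data; inconclusive = At least half of replicates reach the limit but their mean does not; inactive = Under half of replicates reach the limit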;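 also: 0% = cytokine-treated negative control wells and 100% = positive control rescue; higher means more ATP so stronger rescue from cytokine killing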
T cruzi repl – blocks replication of Trypanosoma cruzi; T. cruzi beta-gal in NIH3T3, luminescence, 90 h; actives 1.4% (n = 300,000); inhibition, % (no concentration beside the values);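 active = mean inhibition across valid replicates above about 55%, limit read from the data; inconclusive = mean below that limit but half or more replicates reach it; inactive = mean below it, under half of replicates reach it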;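 also: signal also drops with host cell toxicity which is not excluded here; 0% = plate median of DMSO wells and 100% = zero luminescence signal; higher percent means less beta-gal luminescence so fewer parasites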
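System – NIH/3T3 host cells with β-galactosidase reporter T. cruzi · Doses – single 50 nL compound addition per well in DMSO · Reagent – 5000 T. cruzi trypomastigotes/well · Medium – Low-serum DMEM with 2% FBS · Timing – ≥90 h infection period, 3 h prior cell attachment · Evaluation – parasite load inhibition, % · Technique – GalScreen luminescence, 60 min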
CSC inhib – blocks cancer stem cells; cancer stem cell-like cells viability, luminescence; inhibition, % at 7.5 µM; actives 1.1% (n = 300,000); in the data active = inhibition above about 75%; inconclusive = no clear call, values can overlap the other calls; tested in HMLE shEcad cells
SKKanGAS inh – inhibitors of SKKanGAS S. pyogenes growth in kanamycin (SK-promoter or general growth effect); BacTiter-Glo, 6 h; inhibition, % at 7.5 µM; actives 1.3% (n = 300,000);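 active = mean replicate score, as percent of positive control median, at least 50; inconclusive = mean below 50 but one replicate at or above 50; inactive = mean and every replicate below 50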;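 also: strain carries kanamycin resistance gene driven by streptokinase promoter and grows in 40 µg/ml kanamycin; loss of luminescence reflects streptokinase promoter inhibition or plain growth inhibition; 0% = median of DMSO wells and 100% = positive control at its reference dose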
Active calls of the source: *; ? = inconclusive; / = not tested or not shown. Most compounds without a hit are left out; they make up all but 5.7% or so of the library.

SMILES	Mdm2-MdmX inh	Calb FLC	Beta cell apopt	T cruzi repl	CSC inhib	SKKanGAS inh
CCNC(=O)CC1C(=O)N(c2ccc(C)cc2)C(=O)N1CCC(C)C (configuration not stated)	2	-4	/	-7	-1	-2
CCc1ccc(N2CC(C(=O)OCC(=O)c3c(N)n(CC(C)C)c(=O)n(C)c3=O)CC2=O)cc1 (configuration not stated)	10	-3	-1	0	0	5
C[C@H](CO)N1C[C@H](C)[C@@H](CN(C)S(=O)(=O)c2ccccc2)Oc2ccc(NC(=O)Nc3ccc(C(F)(F)F)cc3)cc2C1=O	45	/	-6	/	102*	/
CC(C)(C)c1ccccc1NC(=O)c1c(O)c2cccc3c2n(c1=O)CC3	12	82*	3	?	39	29
COc1ccc(CN2C(=O)CSCC2=O)cc1OC	-13	0	-7	-9	-1	-4
O=C(COc1ccccc1/C=C\c1[nH]c(=O)[nH]c(=O)c1[N+](=O)[O-])Nc1ccccc1	/	-13	-2	55*	-2	6
COC(=O)[C@@H]1CCCN1Cc1nc(Cc2ccccc2F)no1	-3	92*	-16	9	-20	-3
O=C(C1=C[C@@H](c2csc3ccccc23)C[C@@H](OCc2ccc(CO)cc2)O1)N1CCOCC1	12	14	3	12	-6	9
N#C/C(=C/c1cn(-c2ccccc2)nc1-c1cccc(OCc2ccccc2)c1)C(=O)NCCCn1ccnc1	28	1	4	60*	?	5
Cc1ccccc1-c1cc(-c2ccccc2O)n[nH]1	-164	-9	3	-9	-5	55*
COc1ccc(NC(=O)c2ccc(-c3nn(C)c(=O)c4ccccc34)cc2)cc1C(N)=O	-7	0	-5	3	-8	5
Cc1cccc(NCC(=O)N/N=C\c2cccc(Oc3ccccc3)c2)c1	18	-6	1	9	29	58*
CC(C)(C)C(C(=O)Oc1ccccc1)c1ccccc1 (configuration not stated)	7	/	3	/	-1	/
CC(CN1CCOCC1)OC(=O)C(c1ccccc1)c1ccccc1 (configuration not stated)	-31	3	-8	8	2	4
CC(C)c1nc2sc3ccccc3c(=O)c2c(=O)n1Cc1ccccc1	10	-1	2	-31	77*	6
CCn1c(=N)n(CC(=O)C23CC4CC(CC(C4)C2)C3)c2ccccc21	30	-3	3	58*	/	-4
COC(=O)C1=CN(Cc2ccc(OC)c(OC)c2)C=C(C(=O)OC)C1c1cccc(F)c1	10	-3	5	63*	2	12
CC1=C(C(=O)OCc2ccc([N+](=O)[O-])cc2)N2C(=O)C(NC(=O)Cc3ccccc3)C2SC1 (configuration not stated)	2	11	-2	4	-4	-3
COc1ccccc1N=NC1=C(O)CC(C)(C)CC1=O	9	?	-4	-8	9	-1
COc1ccc(N(CC(=O)NC2CCCC2)C(=O)Cn2nnc(-c3ccc(F)cc3)n2)cc1	22	-1	0	-3	-24	-3
C=CC[C@@H](CC(=O)N[C@H](CO)Cc1ccccc1)C(=O)NCCOC(=O)[C@@H](CC=C)CC(=O)OC(C)(C)C	2	/	5	/	/	/
CCN(CC)Cc1c(C(=O)N/N=C/c2c(Cl)cccc2Cl)nnn1-c1nonc1N	12	8	1	2	/	-3
Cc1ccc(NC(=S)Nc2ccc(C(C)C)cc2)cc1S(=O)(=O)N1CCCCCC1	0	-2	27	0	75*	56*
Cc1cccc(Cc2cnc(N3C(=N)SC(C)C3=O)s2)c1 (configuration not stated)	34	94*	3	68*	56	93*
CNC(CC(C)C)C(=O)NC1C(=O)NC(CC(N)=O)C(=O)NC2C(=O)NC3C(=O)NC(C(=O)NC(C(=O)O)c4cc(O)cc(O)c4-c4cc3ccc4O)C(O)c3ccc(c(Cl)c3)Oc3cc2cc(c3OC2OC(CO)C(O)C(O)C2OC2CC(C)(N)C(O)C(C)O2)Oc2ccc(cc2Cl)C1O (configuration not stated)	/	-1	/	11	-5	102*
SMILES	Mdm2-MdmX inh	Calb FLC	Beta cell apopt	T cruzi repl	CSC inhib	SKKanGAS inh
CCC(C)(C)NC(=O)CN(Cc1ccc(OC)cc1)C(=O)CCC(=O)Nc1nccs1	0	22	-3	7	/	-9
CN(C)c1ccc(NC(=O)c2ccc(N3CCOCC3)nc2)cc1	-12	-5	3	41	-3	1
COc1cc(NC(=O)Cn2ncc(Cl)c(Cl)c2=O)c(C)cc1[N+](=O)[O-]	/	33	/	85*	/	4
COc1cc(NC(=O)COc2cc(O)c3c(c2)OC(C)(C)CC3=O)cc(OC)c1OC	30	3	110*	1	12	7
O=C(Nc1nc(-c2cccs2)cs1)c1ccc([N+](=O)[O-])o1	35	/	-11	/	90*	/
COc1ccc(NC(=O)CS(=O)(=O)c2ccc(Br)cc2)cc1	-3	0	/	-8	/	-1
Cc1ccc(C(=O)NNC(=O)c2ccco2)cc1	-16	12	0	12	4	3
COc1ccccc1NC(=O)Cn1cnc2c(cnn2-c2ccccc2)c1=O	2	91*	/	-11	-5	-3
Cc1ccccc1OC1C(=O)N(Cc2ccc3c(c2)OCO3)C1c1sccc1C (configuration not stated)	48	-5	79*	46	49	14
COc1ccc(CN(C(=O)Cc2cccs2)C(C(=O)NC2CCCC2)c2ccncc2)cc1 (configuration not stated)	11	10	1	66*	-31	-6
CS(=O)(=O)c1ccc([C@@H](O)[C@@H](CO)NC(=O)C(Cl)Cl)cc1	13	17	22	-3	-16	108*
O=C(COC(=O)CNC(=O)c1ccc(Cl)c([N+](=O)[O-])c1)NCC1CCCO1 (configuration not stated)	18	/	-3	/	-11	/
CCC1CCCCN1S(=O)(=O)c1ccc(NC(=O)c2ccncc2)cc1 (configuration not stated)	14	0	/	-20	0	-4
O=C(NNC(=S)NC(=O)c1ccccc1)c1ccc([N+](=O)[O-])cc1	-6	84*	4	-14	19	67*
O=C(Cc1c(F)cccc1Cl)NNC(=S)Nc1ccc(S(=O)(=O)Nc2ncccn2)cc1	3	-4	2	-13	-16	-4
CCCCNC(=O)/C(=C\c1ccc([N+](=O)[O-])o1)NC(=O)c1ccccc1	24	100*	2	63*	0	5
NC(N)=N/N=C/c1ccc(Cl)cc1Cl	42	1	4	62*	7	6
CCn1c(=O)cc(SCC(=O)N2CCN(C)CC2)c2ccccc21	37	-16	1	-2	-11	-10
COc1ccc(C2=NNC(c3cc(Cl)cc4c3OCOC4)C2)c(O)c1 (configuration not stated)	1	-10	/	-7	-7	15
COc1ccc(-c2[nH]ncc2-c2ccc(Cl)cc2)c(O)c1	44	9	0	-6	26	23
CCOC(=O)C1CCN(S(=O)(=O)c2ccc3c(c2)NC(=O)CS3)CC1	7	-9	2	-1	2	-2
